We go through eight molecules from ChEMBL document CHEMBL1125115 (J Med Chem, 1990).

For orientation: EC50 means the concentration giving half of the maximal effect. A higher EC50 goes with a need for much substance. The term pKB denotes the negative decadic logarithm of the KB, by convention in mol/L.

Square brackets hold non-standard residues; d marks the D form. Peptide text beside a SMILES is read from it. GABA = NCCCC(=O)O

One assay addresses T1, Substance-K receptor (Rattus norvegicus, UniProt P16610).
T1 sequence (P16610 whole entry): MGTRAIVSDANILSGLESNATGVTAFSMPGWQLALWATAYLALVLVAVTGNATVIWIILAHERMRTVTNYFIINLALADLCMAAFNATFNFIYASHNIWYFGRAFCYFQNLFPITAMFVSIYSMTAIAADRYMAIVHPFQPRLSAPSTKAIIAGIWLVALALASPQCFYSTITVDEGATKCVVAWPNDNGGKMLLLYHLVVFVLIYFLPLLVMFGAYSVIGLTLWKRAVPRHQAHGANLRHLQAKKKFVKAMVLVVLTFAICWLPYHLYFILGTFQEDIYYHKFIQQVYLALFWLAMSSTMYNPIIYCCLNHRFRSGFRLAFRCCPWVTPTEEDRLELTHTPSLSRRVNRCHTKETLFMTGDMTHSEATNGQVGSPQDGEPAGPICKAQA
The experiment in a line: Agonist activity was measured at neurokinin-2 receptor in the rat colon muscularis mucosae. The class given is functional, tissue-based, Muscularis mucosa. The gist of the method: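 Rat colon muscularis mucosae strip (NK-2); isotonic contractions at 35 °C with atropine, mepyramine, methysergide and indomethacin (each 1 µM). Equipotent molar ratios converted to EC50 using mean EC50 of standard agonist.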

In a further assay the target is Substance-P receptor (Cavia porcellus, UniProt P30547). The experiment in a line: Agonistic activity at neurokinin-1 (NK-1) receptor in guinea pig ileum longitudinal smooth muscle. The class given is functional, tissue-based. The gist of the method:
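Guinea pig ileum longitudinal smooth muscle-myenteric plexus strip (NK-1); isotonic contractions at 35 °C with atropine, mepyramine, methysergide and indomethacin (each 1 µM). Equipotent molar ratios converted to EC50 using mean EC50 of standard agonist.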

For assay [1], the target named is T2, Substance-K receptor (Rattus norvegicus) (UniProt P16610).
T2 sequence (whole entry): T1 sequence (P16610 whole entry)
Nature of the assay: Antagonistic activity against the highly selective tachykinin receptor 2 in rat colon muscularis mucosae. The class given is functional. In outline:
(§1)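 Rat colon muscularis mucosae, isotonic contractions at 35 °C with atropine, mepyramine, methysergide, indomethacin (1 µM each). Dose ratio from rightward shift of agonist concentration-response curve with antagonist present; pKB = log[DR - 1] - log[B], B = molar antagonist concentration.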

The target in assay [2] is Substance-P receptor (Cavia porcellus) (UniProt P30547). The experiment in a line: Antagonistic activity against the highly selective tachykinin receptor 1 in guinea pig ileum. The class given is functional, tissue-based.
The target of assay [3] is T2, Substance-K receptor (Rattus norvegicus). Nature of the assay: Antagonistic activity at tachykinin receptor 2 in the rat colon muscularis mucosae; C= Partial agonist. The class given is functional. As to conditions: filed as partial agonist. The gist of the method:
as §1

Sequence of Substance-P receptor (Cavia porcellus) (P30547 whole entry): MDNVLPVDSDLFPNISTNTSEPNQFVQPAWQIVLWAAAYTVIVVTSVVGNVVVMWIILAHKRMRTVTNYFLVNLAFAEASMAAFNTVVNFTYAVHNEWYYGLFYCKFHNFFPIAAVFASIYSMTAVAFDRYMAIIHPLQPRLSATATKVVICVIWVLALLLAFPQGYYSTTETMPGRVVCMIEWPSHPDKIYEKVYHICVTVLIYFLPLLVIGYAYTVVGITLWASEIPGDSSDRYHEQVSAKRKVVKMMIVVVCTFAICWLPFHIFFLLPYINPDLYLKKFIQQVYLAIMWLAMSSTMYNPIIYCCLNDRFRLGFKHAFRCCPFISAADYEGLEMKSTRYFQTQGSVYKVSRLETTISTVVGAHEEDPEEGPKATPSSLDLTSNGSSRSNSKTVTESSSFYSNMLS
Sequence of Substance-P receptor (P30547 whole entry): as above

With `CC(C)C[C@H](NC(=O)CNC(=O)[C@H](Cc1ccccc1)NC(=O)[C@H](Cc1ccccc1)NC(=O)CCCN)C(=O)N[C@@H](Cc1c[nH]c2ccccc12)C(N)=O` (H-[GABA]FFGLW-NH2), the EC50 at Substance-K receptor was over 16 µM; at Substance-P receptor, 4.38 µM.

Take `CC(C)C[C@@H](C(=O)NC(CCc1ccccc1)C(N)=O)N1CCC2(CCCN2C(=O)[C@H](Cc2ccccc2)NC(=O)[C@H](Cc2ccccc2)NC(=O)CCCN)C1=O` (stereo partly specified): the pKB in assay [1] came out at 5.84; in assay [2], 6.64.

As to `CC(C)C[C@@H](C(=O)NC(Cc1c[nH]c2ccccc12)C(N)=O)N1CCC2(CCCN2C(=O)[C@H](Cc2ccccc2)NC(=O)[C@H](Cc2ccccc2)NC(=O)CCCN)C1=O` (stereo partly specified), the values for the pKB in assay [1] and in assay [2] were 5.27 and 6.62, respectively.

In the case of `CNC(=O)[C@H](CC(C)C)N1CCC2(CCCN2C(=O)[C@H](Cc2ccccc2)NC(=O)[C@H](Cc2ccccc2)NC(=O)CCCN)C1=O` (stereo partly specified), the pKB in assay [1] and in assay [2] was under 4.5 throughout.

As to `CSCC[C@@H](NC(=O)[C@H](CC(C)C)N1CCC2(CCCN2C(=O)[C@H](Cc2ccccc2)NC(=O)[C@H](Cc2ccccc2)NC(=O)CCCN)C1=O)C(N)=O` (stereo partly specified), the values for the pKB in assay [1] and in assay [2] were under 4.5 and 5.66, respectively.

Take `CSCC[C@H](NC(=O)[C@H](CC(C)C)N1CCC2(CCCN2C(=O)[C@H](Cc2ccccc2)NC(=O)[C@H](Cc2ccccc2)NC(=O)CCCN)C1=O)C(N)=O` (stereo partly specified): the figures for the pKB in assay [2] and in assay [3] were 5.6 and “Partial agonist”, respectively.

As for `CC(C)C[C@@H](C(=O)N[C@H](CC1CCCCC1)C(N)=O)N1CCC2(CCCN2C(=O)[C@H](Cc2ccccc2)NC(=O)[C@H](Cc2ccccc2)NC(=O)CCCN)C1=O` (stereo partly specified), the pKB in assay [1] turned out to be 5.86; in assay [2], 6.43.

As to `CC(C)C[C@@H](C(=O)N[C@H](Cc1ccccc1)C(N)=O)N1CCC2(CCCN2C(=O)[C@H](Cc2ccccc2)NC(=O)[C@H](Cc2ccccc2)NC(=O)CCCN)C1=O` (stereo partly specified), the values for the pKB in assay [1] and in assay [2] were 5.36 and 6.28, respectively.
